Experimental data of several laboratories.
Protocols differ between the studies behind these lines.

CC(C)/N=c1\cc2n(-c3ccc(Cl)cc3)c3ccccc3nc-2cc1Nc1ccc(Cl)cc1
MIC (Neisseria gonorrhoeae; microbial growth; ATCC49226): 0.94 µM

C[C@@H]1CC[C@@H]([C@](O)(CNCc2cccc3ccccc23)COCc2ccccc2)[C@H](OCc2ccccc2)C1
inhibition (MDA-MB-231; cell growth or viability, MTT; 10 µM, 72 h): 96.8%

Cc1c(Cc2ccccc2)c(=O)oc2c(C)c(OCC(=O)NN=Cc3ccc([N+](=O)[O-])cc3)ccc12
viability (MDA-MB-231; cell growth or viability, MTT; 31.25 µg/mL): 37.2%

COC1=CC(=O)c2ccccc2C1=O
MIC (Lodderomyces parapsilosis; microbial growth, broth dilution; ATCC22019; 24 h): 6.25 µg/mL

O/N=c1\cc2n(-c3ccc(Cl)cc3)c3ccccc3nc-2cc1Nc1ccc(Cl)cc1
MIC (Neisseria gonorrhoeae; microbial growth; ATCC49226): 0.03 µM

C[C@@H]1CC[C@@H]([C@](C)(O)CNCc2cccc3ccccc23)[C@H](OCc2ccccc2)C1
inhibition (MDA-MB-231; cell growth or viability, MTT; 30 µM, 72 h): 61%

CO/N=c1\cc2n(-c3ccc(Cl)cc3)c3ccccc3nc-2cc1Nc1ccc(Cl)cc1
MIC (Neisseria gonorrhoeae; microbial growth; ATCC49226): 0.94 µM

COc1ccc(COC[C@@](O)(CNCc2ccccc2)[C@@H]2CC[C@@H](C)C[C@H]2OCc2ccc(OC)cc2)cc1
inhibition (MDA-MB-231; cell growth or viability, MTT; 30 µM, 72 h): 101%

O=C(CO/N=c1\cc2n(-c3ccc(Cl)cc3)c3ccccc3nc-2cc1Nc1ccc(Cl)cc1)NCc1ccc2c(c1)CCO2
MIC (Neisseria gonorrhoeae; microbial growth; ATCC49226): 15 µM

CCc1c(C)c2ccc(OCC=Cc3ccccc3)c(C)c2oc1=O
viability (MDA-MB-231; cell growth or viability, MTT; 500 µg/mL): 13%

C[C@@H]1CC[C@@H]([C@@](C)(O)Cn2cnc3ccccc32)[C@H](OCc2ccccc2)C1
inhibition (MDA-MB-231; cell growth or viability, MTT; 30 µM, 72 h): 80%

Cc1c(Cc2ccccc2)c(=O)oc2c(C)c(OCC(=O)NN=Cc3ccc(Cl)cc3)ccc12
viability (MDA-MB-231; cell growth or viability, MTT; 250 µg/mL): 21.2%

C[C@@H]1[C@H](O)[C@@H](C)/C=C/C=C/C=C/C=C/C=C/C=C/C=C/[C@H](O[C@@H]2O[C@H](C)[C@@H](O)[C@H](N)[C@@H]2O)C[C@@H]2O[C@](O)(C[C@@H](O)C[C@@H](O)[C@H](O)CC[C@@H](O)C[C@@H](O)CC(=O)O[C@H]1C)C[C@H](O)[C@H]2C(=O)O
MIC (Lodderomyces parapsilosis; microbial growth, broth dilution; ATCC22019; 24 h): 2 µg/mL

O=C(O)CO/N=c1\cc2n(-c3ccc(Cl)cc3)c3ccccc3nc-2cc1Nc1ccc(Cl)cc1
MIC (Neisseria gonorrhoeae; microbial growth; ATCC49226): 1.88 µM

Cc1c(Cc2ccccc2)c(=O)oc2c(C)c(OCC(=O)NN=Cc3ccccc3)ccc12
viability (MDA-MB-231; cell growth or viability, MTT; 62.5 µg/mL): 17.6%
